{"source": "ChEMBL document CHEMBL5223160", "about": "“Lipase-Catalyzed Synthesis and Biological Evaluation of N-Picolineamides as Trypanosoma cruzi Antiproliferative Agents” (ACS Med Chem Lett, 2023)", "key": {"Vero": {"system": "Vero", "assay": "Cytotoxicity against african green monkey Vero cells at 10 to 600 uM incubated for 72 hrs by resazurin dye based fluorescence assay", "assay_type": "toxicity, cell-based", "conditions": "chlorocebus sabaeus, dose 10-600 µM", "outline": "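Vero cells were exposed to compounds at 10–600 μM for 72 h at 37 °C. Viability was read by resazurin fluorescence at 590 nm. CC50 was taken as the concentration reducing cell proliferation by 50%, reported ± standard deviation.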"}, "Trypanosoma cruzi [1]": {"system": "Trypanosoma cruzi", "assay": "(§1) Antitrypanosomal activity against GFP-expressing intracellular Trypanosoma cruzi Y trypomastigotes infected in african green monkey Vero cells assessed as reduction in infected cell percentage at 40 uM incubated for 72 hrs in the presence of nifurtimox by fluorescence based microplate reader analysis", "assay_type": "functional, organism-based", "outline": "(§2)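 GFP T. cruzi Y-infected Vero cells were cotreated after parasite removal with nifurtimox at 35 μM plus test compound at 20 μM or 40 μM. At 72 h postinfection, percentage of infected cells was determined against nontreated infected controls. Significance was set at p < 0.05.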"}, "Trypanosoma cruzi [2]": {"system": "Trypanosoma cruzi", "assay": "Antitrypanosomal activity against GFP-expressing intracellular Trypanosoma cruzi Y trypomastigotes infected in african green monkey Vero cells assessed as inhibition of parasite proliferation incubated for 72 hrs by fluorescence based microplate reader analysis"}, "Trypanosoma cruzi [3]": {"system": "Trypanosoma cruzi", "assay": "Antitrypanosomal activity against GFP-expressing intracellular Trypanosoma cruzi Y trypomastigotes infected in african green monkey Vero cells assessed as decrease in infection level incubated for 72 hrs by fluorescence based microplate reader analysis", "assay_type": "functional, organism-based", "outline": "(§3)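 Vero cells infected with GFP-expressing T. cruzi Y-strain parasites. After parasite removal, compounds were added at one-tenth of their Vero CC50. At 72 h postinfection, cells were lysed and parasite fluorescence was read. Percentage of infected cells and amastigotes per 100 cells were also determined, with nifurtimox as reference.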"}, "Trypanosoma cruzi [4]": {"system": "Trypanosoma cruzi", "assay": "Antitrypanosomal activity against GFP-expressing intracellular Trypanosoma cruzi Y trypomastigotes infected in african green monkey Vero cells assessed as decrease in number of amastigotes/100 cells incubated for 72 hrs by fluorescence based microplate reader analysis", "assay_type": "functional, organism-based", "outline": "as §3"}, "Trypanosoma cruzi [5]": {"system": "Trypanosoma cruzi", "assay": "as §1, with “20” for “40”", "assay_type": "functional, organism-based", "outline": "as §2"}}, "note": "Activity calls are given as the source filed them. No cut-off for these calls is given here."}
{"smiles": "CC/C=C/C/C=C/C/C=C/CCCCCCCC(=O)O", "values": [{"measurement": "Activity", "setting": "Vero", "value": "Toxic"}]}
{"smiles": "CCCCC/C=C\\C/C=C\\CCCCCCCC(=O)NCc1ccccn1", "values": [{"measurement": "Activity", "setting": "Vero", "value": "Non-Toxic"}]}
{"smiles": "CCCCCCCC/C=C\\CCCCCCCC(=O)NCc1cccnc1", "values": [{"measurement": "Activity", "setting": "Vero", "value": "Non-Toxic"}]}
{"smiles": "CCCCC/C=C/C/C=C/CCCCCCCC(=O)O", "values": [{"measurement": "Activity", "setting": "Vero", "value": "Toxic"}]}
{"smiles": "CCCCCCCC/C=C/CCCCCCCC(=O)NCc1cccnc1", "values": [{"measurement": "Activity", "setting": "Vero", "value": "Non-Toxic"}]}
{"smiles": "CCCCC/C=C\\C/C=C\\CCCCCCCC(=O)NCc1cccnc1", "values": [{"measurement": "Activity", "setting": "Vero", "value": "Non-Toxic"}]}
{"smiles": "CCCCCCCCCCCCCCCC(=O)NCc1ccncc1", "values": [{"measurement": "Activity", "setting": "Vero", "value": "Non-Toxic"}]}
{"smiles": "CCCCCC(=O)NCc1ccncc1", "values": [{"measurement": "Activity", "setting": "Vero", "value": "Non-Toxic"}]}
{"smiles": "CCCCCCCC/C=C/CCCCCCCC(=O)NCc1ccccn1", "values": [{"measurement": "Activity", "setting": "Trypanosoma cruzi [1]", "value": "Active"}, {"measurement": "IC50", "setting": "Trypanosoma cruzi [2]", "value": 47.6, "unit": "µM"}, {"measurement": "Activity", "setting": "Trypanosoma cruzi [3]", "value": "Active"}, {"measurement": "Activity", "setting": "Trypanosoma cruzi [4]", "value": "Active"}, {"measurement": "Activity", "setting": "Vero", "value": "Non-Toxic"}]}
{"smiles": "CC/C=C\\C/C=C\\C/C=C\\CCCCCCCC(=O)NCc1ccccn1", "values": [{"measurement": "Activity", "setting": "Vero", "value": "Non-Toxic"}]}
{"smiles": "CCCCCCCCCCCC(=O)NCc1cccnc1", "values": [{"measurement": "Activity", "setting": "Vero", "value": "Non-Toxic"}]}
{"smiles": "CCCCCCCC/C=C/CCCCCCCC(=O)NCc1ccncc1", "values": [{"measurement": "Activity", "setting": "Vero", "value": "Non-Toxic"}]}
{"smiles": "CC/C=C\\C/C=C\\C/C=C\\CCCCCCCC(=O)NCc1cccnc1", "values": [{"measurement": "Activity", "setting": "Vero", "value": "Non-Toxic"}]}
{"smiles": "CCCCCCCCCCCCCCCCCC(=O)NCc1cccnc1", "values": [{"measurement": "Activity", "setting": "Vero", "value": "Non-Toxic"}]}
{"smiles": "CCCCCCCCCCCCCCCCCC(=O)NCc1ccncc1", "values": [{"measurement": "Activity", "setting": "Vero", "value": "Non-Toxic"}]}
{"smiles": "CC(=O)NCc1ccncc1", "values": [{"measurement": "Activity", "setting": "Vero", "value": "Non-Toxic"}]}
{"smiles": "CCCCCCCCCCCC(=O)NCc1ccncc1", "values": [{"measurement": "Activity", "setting": "Vero", "value": "Non-Toxic"}]}
{"smiles": "CCCCCCCC/C=C\\CCCCCCCC(=O)NCc1ccccn1", "values": [{"measurement": "Activity", "setting": "Vero", "value": "Non-Toxic"}]}
{"smiles": "CCCCCCCCCCCC(=O)NCc1ccccn1", "values": [{"measurement": "IC50", "setting": "Trypanosoma cruzi [2]", "value": "> 100", "unit": "µM"}, {"measurement": "Activity", "setting": "Vero", "value": "Non-Toxic"}]}
{"smiles": "CCCCCCCCCCCCCCCCCC(=O)NCc1ccccn1", "values": [{"measurement": "Activity", "setting": "Trypanosoma cruzi [5]", "value": "Active"}, {"measurement": "IC50", "setting": "Trypanosoma cruzi [2]", "value": 16.4, "unit": "µM"}, {"measurement": "Activity", "setting": "Trypanosoma cruzi [3]", "value": "Active"}, {"measurement": "Activity", "setting": "Trypanosoma cruzi [4]", "value": "Active"}, {"measurement": "Activity", "setting": "Vero", "value": "Non-Toxic"}]}
{"smiles": "CCCCCCCCC/C=C\\CCCCCCC(=O)O", "values": [{"measurement": "Activity", "setting": "Vero", "value": "Toxic"}]}
